The values that follow come from ChEMBL document CHEMBL1157673, “Synthesis and in vitro evaluation of fluorinated diphenyloxide derivatives and sulfur analogs as serotonin transporter ligands” (Bioorg Med Chem, 2010).

For test [1], the target named is Sodium-dependent serotonin transporter (Homo sapiens, UniProt P31645). Description: Displacement of [3H]citalopram from human cloned SERT expressed in HEK293 cells. The class given is cell-based. The method in brief: (§1)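 Each compound was first tested at 100 nM against tritiated radioligand binding. A Ki was determined only where that concentration inhibited at least 50% of specific binding (IC50 <100 nM).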
Sequence of Sodium-dependent serotonin transporter (P31645 whole entry): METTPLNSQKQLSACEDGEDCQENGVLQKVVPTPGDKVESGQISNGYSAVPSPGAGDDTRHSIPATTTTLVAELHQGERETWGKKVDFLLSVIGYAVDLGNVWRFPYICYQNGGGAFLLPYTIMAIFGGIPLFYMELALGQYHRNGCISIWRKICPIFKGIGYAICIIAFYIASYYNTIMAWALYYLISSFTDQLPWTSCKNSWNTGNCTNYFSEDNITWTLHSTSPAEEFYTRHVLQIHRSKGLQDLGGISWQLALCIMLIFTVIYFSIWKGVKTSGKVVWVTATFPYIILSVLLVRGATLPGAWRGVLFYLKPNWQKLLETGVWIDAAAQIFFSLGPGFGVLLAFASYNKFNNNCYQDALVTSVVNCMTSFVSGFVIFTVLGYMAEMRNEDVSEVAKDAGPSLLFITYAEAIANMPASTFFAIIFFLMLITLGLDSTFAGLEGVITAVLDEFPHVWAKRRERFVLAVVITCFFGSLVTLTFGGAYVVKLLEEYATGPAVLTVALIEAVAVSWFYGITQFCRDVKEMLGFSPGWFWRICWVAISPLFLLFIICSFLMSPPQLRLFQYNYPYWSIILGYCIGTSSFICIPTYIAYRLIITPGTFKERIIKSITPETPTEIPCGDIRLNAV
On the technique in general: Loss of bound radioactivity is the signal in a displacement assay; it reports binding, not function.

The target of test [2] is T1, Sodium-dependent dopamine transporter (Homo sapiens, UniProt Q01959). As to the kind of experiment: Displacement of [3H]WIN-35428 from human cloned DAT expressed in HEK293 cells. The class given is cell-based. The note with it: in the assay text read “[3H]GBR12935” for “[3H]WIN-35428”. An outline of the steps:
as §1

The target of test [3] is Sodium-dependent noradrenaline transporter (Homo sapiens, UniProt P23975). Description: Displacement of [3H]nisoxetine from human cloned NET expressed in HEK293 cells. The class given is cell-based. The method in brief:
as §1

Test [4] deals with T1, Sodium-dependent dopamine transporter. As to the kind of experiment: Displacement of [3H]GBR12935 from human cloned DAT expressed in HEK293 cells.

Bounds are passed on as bounds.

Sequence of Sodium-dependent noradrenaline transporter (P23975 whole entry): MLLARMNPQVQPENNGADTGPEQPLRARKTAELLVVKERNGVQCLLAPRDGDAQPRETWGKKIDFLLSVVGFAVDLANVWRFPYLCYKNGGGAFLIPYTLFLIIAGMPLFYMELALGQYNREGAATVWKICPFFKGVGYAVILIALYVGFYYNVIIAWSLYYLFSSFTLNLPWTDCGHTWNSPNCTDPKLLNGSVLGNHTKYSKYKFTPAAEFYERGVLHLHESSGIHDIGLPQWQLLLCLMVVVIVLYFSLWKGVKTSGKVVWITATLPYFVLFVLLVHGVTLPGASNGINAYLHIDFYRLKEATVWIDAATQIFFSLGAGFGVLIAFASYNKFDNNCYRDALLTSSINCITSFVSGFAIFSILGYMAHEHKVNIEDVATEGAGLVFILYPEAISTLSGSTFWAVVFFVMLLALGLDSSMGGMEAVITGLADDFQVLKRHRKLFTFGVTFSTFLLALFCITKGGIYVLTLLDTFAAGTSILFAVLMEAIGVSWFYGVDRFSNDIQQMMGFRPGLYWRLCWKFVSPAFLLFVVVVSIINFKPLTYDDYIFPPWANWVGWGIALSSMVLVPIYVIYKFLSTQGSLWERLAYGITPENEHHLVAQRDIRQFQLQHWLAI
T1 sequence (Q01959 whole entry): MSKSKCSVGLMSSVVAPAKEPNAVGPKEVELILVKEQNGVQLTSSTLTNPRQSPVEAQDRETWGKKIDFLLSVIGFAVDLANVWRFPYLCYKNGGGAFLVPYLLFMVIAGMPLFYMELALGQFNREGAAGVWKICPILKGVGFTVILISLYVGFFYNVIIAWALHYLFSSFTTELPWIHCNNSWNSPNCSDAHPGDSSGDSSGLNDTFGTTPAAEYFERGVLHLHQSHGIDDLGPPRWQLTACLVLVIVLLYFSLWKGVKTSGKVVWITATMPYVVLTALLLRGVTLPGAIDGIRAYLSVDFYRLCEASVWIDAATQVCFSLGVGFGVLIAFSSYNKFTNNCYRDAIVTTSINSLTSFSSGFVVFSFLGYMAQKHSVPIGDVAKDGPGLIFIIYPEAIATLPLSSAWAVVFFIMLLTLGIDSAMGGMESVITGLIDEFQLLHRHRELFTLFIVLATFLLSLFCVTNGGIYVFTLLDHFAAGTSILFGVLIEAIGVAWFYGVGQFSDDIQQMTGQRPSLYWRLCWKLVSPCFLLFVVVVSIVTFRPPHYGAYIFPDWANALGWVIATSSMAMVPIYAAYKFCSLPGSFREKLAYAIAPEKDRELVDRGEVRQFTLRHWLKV

The Ki is a dissociation constant, usually derived from enzyme kinetics or from competition with a known ligand. A low value points to tighter binding. For `Cc1ccc(Oc2cc(OCCCF)ccc2CN(C)C)c(N)c1`, the figures for the Ki in test [1], in test [2] and in test [3] were 445 nM, above 1000 nM and above 500 nM, respectively.

Compound `CN(C)Cc1ccccc1Oc1ccc(I)cc1N` yielded a Ki in test [1] of 0.171 nM.

On to `Cc1ccc(Oc2cc(F)ccc2CN(C)C)c(N)c1`, for which the Ki in test [1] was 7 nM; in test [2], 960 nM; in test [3], 503 nM.

On to `Cc1ccc(Oc2ccc(OCCCCF)cc2CN(C)C)c(N)c1`, for which the results for the Ki in test [1], in test [3] and in test [4] were 12 nM, 406 nM and 3600 nM, respectively.

With `Cc1ccc(Oc2ccc(OCCCF)cc2CN(C)C)c(N)c1`, the Ki was 7 nM in test [1], 6980 nM in test [2] and 632 nM in test [3].

On to `Cc1ccc(Oc2ccc(F)cc2CN(C)C)c(N)c1`, for which the Ki in test [1] was 8 nM; in test [3], 1240 nM; in test [4], 503 nM.

As for `Cc1ccc(Sc2cc(F)ccc2CN(C)C)c(N)c1`, the Ki in test [1] turned out to be 13 nM; in test [2], 1220 nM; in test [3], 1200 nM.

On to `Cc1ccc(Oc2ccc(OCCF)cc2CN(C)C)c(N)c1`, for which the values for the Ki in test [1], in test [2] and in test [3] were 401 nM, 4190 nM and 667 nM, respectively.

Consider `Cc1ccc(Oc2cc(OCCF)ccc2CN(C)C)c(N)c1`, for which the Ki in test [1] was determined as 519 nM; in test [2], 726 nM; in test [3], 8850 nM.
